Assay: Adverse events
Format: in vivo, human
Settings: BRCAmut and BRCAwt combined
How it was run: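 Patients with germline BRCA-mutated cancers, or BRCA-wildtype TNBC or platinum-refractory ovarian cancer, took oral drug continuously twice daily in 28-day cycles. There were nine dose levels from 50 to 500 mg BID under 3+3 escalation, run separately per cohort after the first DLT. Toxicities were graded by CTCAE v4.0, with DLTs assessed during cycle 1.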

C[C@]1(c2nc3c(C(N)=O)cccc3[nH]2)CCCN1 [veliparib]
Abdominal pain, Any Grade: 6 (6) number of patients (%) | Abdominal pain, Grade 1: 3 (3) number of patients (%) | Abdominal pain, Grade 2: 1 (1) number of patients (%) | Abdominal pain, Grade 3: 2 (2) number of patients (%) | Abdominal pain, Grade 4: 0 (0) number of patients (%) | Alkaline phosphatase increased, Any Grade: 6 (6) number of patients (%) | Alkaline phosphatase increased, Grade 1: 3 (3) number of patients (%) | Alkaline phosphatase increased, Grade 2: 2 (2) number of patients (%) | Alkaline phosphatase increased, Grade 3: 1 (1) number of patients (%) | Alkaline phosphatase increased, Grade 4: 0 (0) number of patients (%) | Anemia, Any Grade: 31 (32) number of patients (%) | Anemia, Grade 1: 19 (19) number of patients (%) | Anemia, Grade 2: 10 (10) number of patients (%) | Anemia, Grade 3: 1 (1) number of patients (%) | Anemia, Grade 4: 1 (1) number of patients (%) | Anorexia, Any Grade: 20 (20) number of patients (%) | Anorexia, Grade 1: 17 (17) number of patients (%) | Anorexia, Grade 2: 3 (3) number of patients (%) | Anorexia, Grade 3: 0 (0) number of patients (%) | Anorexia, Grade 4: 0 (0) number of patients (%) | Any adverse event, Any Grade: 92 (94) number of patients (%) | Any adverse event, Grade 1: 86 (88) number of patients (%) | Any adverse event, Grade 2: 54 (55) number of patients (%) | Any adverse event, Grade 4: 3 (3) number of patients (%) | Aspartate aminotransferase increased, Any Grade: 9 (9) number of patients (%) | Aspartate aminotransferase increased, Grade 1: 8 (8) number of patients (%) | Aspartate aminotransferase increased, Grade 2: 0 (0) number of patients (%) | Aspartate aminotransferase increased, Grade 3: 1 (1) number of patients (%) | Aspartate aminotransferase increased, Grade 4: 0 (0) number of patients (%) | Constipation, Any Grade: 9 (9) number of patients (%) | Constipation, Grade 1: 8 (8) number of patients (%) | Constipation, Grade 2: 1 (1) number of patients (%) | Constipation, Grade 3: 0 (0) number of patients (%) | Constipation, Grade 4: 0 (0) number of patients (%) | Diarrhea, Any Grade: 19 (19) number of patients (%) | Diarrhea, Grade 1: 16 (16) number of patients (%) | Diarrhea, Grade 2: 3 (3) number of patients (%) | Diarrhea, Grade 3: 0 (0) number of patients (%) | Diarrhea, Grade 4: 0 (0) number of patients (%) | Dizziness, Any Grade: 9 (9) number of patients (%) | Dizziness, Grade 1: 8 (8) number of patients (%) | Dizziness, Grade 2: 1 (1) number of patients (%) | Dizziness, Grade 3: 0 (0) number of patients (%) | Dizziness, Grade 4: 0 (0) number of patients (%) | Dry mouth, Any Grade: 8 (8) number of patients (%) | Dry mouth, Grade 1: 8 (8) number of patients (%) | Dry mouth, Grade 2: 0 (0) number of patients (%) | Dry mouth, Grade 3: 0 (0) number of patients (%) | Dry mouth, Grade 4: 0 (0) number of patients (%) | Dysgeusia, Any Grade: 16 (16) number of patients (%) | Dysgeusia, Grade 1: 16 (16) number of patients (%) | Dysgeusia, Grade 2: 0 (0) number of patients (%) | Dysgeusia, Grade 3: 0 (0) number of patients (%) | Dysgeusia, Grade 4: 0 (0) number of patients (%) | Dyspepsia, Any Grade: 6 (6) number of patients (%) | Dyspepsia, Grade 1: 6 (6) number of patients (%) | Dyspepsia, Grade 2: 0 (0) number of patients (%) | Dyspepsia, Grade 3: 0 (0) number of patients (%) | Dyspepsia, Grade 4: 0 (0) number of patients (%) | Dyspnea, Any Grade: 5 (5) number of patients (%) | Dyspnea, Grade 1: 2 (2) number of patients (%) | Dyspnea, Grade 2: 1 (1) number of patients (%) | Dyspnea, Grade 3: 1 (1) number of patients (%) | Dyspnea, Grade 4: 1 (1) number of patients (%) | Fatigue, Any Grade: 44 (45) number of patients (%) | Fatigue, Grade 1: 33 (34) number of patients (%) | Fatigue, Grade 2: 9 (9) number of patients (%) | Fatigue, Grade 3: 2 (2) number of patients (%) | Fatigue, Grade 4: 0 (0) number of patients (%) | Headache, Any Grade: 9 (9) number of patients (%) | Headache, Grade 1: 7 (7) number of patients (%) | Headache, Grade 2: 1 (1) number of patients (%) | Headache, Grade 3: 1 (1) number of patients (%) | Headache, Grade 4: 0 (0) number of patients (%) | Hyperglycemia, Any Grade: 10 (10) number of patients (%) | Hyperglycemia, Grade 1: 9 (9) number of patients (%) | Hyperglycemia, Grade 2: 1 (1) number of patients (%) | Hyperglycemia, Grade 3: 0 (0) number of patients (%) | Hyperglycemia, Grade 4: 0 (0) number of patients (%) | Hyponatremia, Any Grade: 7 (7) number of patients (%) | Hyponatremia, Grade 1: 7 (7) number of patients (%) | Hyponatremia, Grade 2: 0 (0) number of patients (%) | Hyponatremia, Grade 3: 0 (0) number of patients (%) | Hyponatremia, Grade 4: 0 (0) number of patients (%) | Hypophosphatemia, Any Grade: 8 (8) number of patients (%) | Hypophosphatemia, Grade 1: 2 (2) number of patients (%)
